Test results from ChEMBL document CHEMBL1142938 (J Med Chem, 2007).

Tests used:
Adenosine receptor A2a = Adenosine receptor A2a (Homo sapiens, UniProt P29274); assay: Displacement of [3H]NECA from human recombinant adenosine A2A receptor expressed in CHO cells; type: cell-based
Outline: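 Competition binding with [3H]NECA at 30 nM on stably transfected CHO cells. Nonspecific binding defined with 1 mM theophylline. Dissociation constants (Ki) obtained by nonlinear curve fitting.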

[1] = target: Adenosine receptors; A1 & A3 (Homo sapiens) (UniProt P30542+P0DMS8); assay: Selectivity for human adenosine A3 receptor over human adenosine A1 receptor; type: protein assay
Adenosine receptor A3 = target: T1, Adenosine receptor A3 (Homo sapiens, UniProt P0DMS8); assay: Displacement of [3H]NECA from human recombinant adenosine A3 receptor expressed in CHO cells; type: cell-based
T1 sequence (P0DMS8 whole entry): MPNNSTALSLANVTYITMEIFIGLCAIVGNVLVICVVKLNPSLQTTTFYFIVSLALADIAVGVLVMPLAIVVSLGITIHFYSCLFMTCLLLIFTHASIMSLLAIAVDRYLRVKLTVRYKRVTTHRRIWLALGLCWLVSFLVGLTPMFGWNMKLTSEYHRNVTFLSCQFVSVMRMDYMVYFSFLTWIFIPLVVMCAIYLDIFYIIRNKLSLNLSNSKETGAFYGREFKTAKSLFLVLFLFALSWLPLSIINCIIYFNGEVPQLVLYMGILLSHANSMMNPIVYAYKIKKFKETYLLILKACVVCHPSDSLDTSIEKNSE
Outline: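 [3H]NECA used at 10 nM as radioligand in competition experiments, stably transfected CHO cells. Nonspecific binding defined with 1 mM theophylline. Ki from nonlinear curve fitting.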

[2] = target: Adenosine receptors; A2a & A3 (Homo sapiens) (UniProt P0DMS8+P29274); assay: Selectivity for human adenosine A3 receptor over human adenosine A2A receptor; type: protein assay
Adenosine receptor A1 = target: T2, Adenosine receptor A1 (Homo sapiens, UniProt P30542); assay: Displacement of [3H]CCPA from human recombinant adenosine A1 receptor expressed in CHO cells; type: cell-based
T2 sequence (P30542 whole entry): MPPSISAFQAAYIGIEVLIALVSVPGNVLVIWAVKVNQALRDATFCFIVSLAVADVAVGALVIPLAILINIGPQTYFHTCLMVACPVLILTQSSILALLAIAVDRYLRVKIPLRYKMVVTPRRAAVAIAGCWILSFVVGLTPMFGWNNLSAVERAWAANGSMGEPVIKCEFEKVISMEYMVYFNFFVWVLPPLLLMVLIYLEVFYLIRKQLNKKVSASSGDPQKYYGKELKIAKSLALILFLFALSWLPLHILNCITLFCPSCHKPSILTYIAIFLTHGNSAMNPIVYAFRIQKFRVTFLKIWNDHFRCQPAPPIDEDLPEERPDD

[3] = target: T3, Adenosine receptor A3 (Homo sapiens) (UniProt P0DMS8); assay: Activity at human adenosine A3 receptor assessed as inhibition of forskolin-stimulated cAMP production in CHO cells; type: functional, cell-based; parameters: concentration or dose not given beside the values
T3 sequence (whole entry): T1 sequence (P0DMS8 whole entry)

Chain of Adenosine receptor A2a (P29274 whole entry): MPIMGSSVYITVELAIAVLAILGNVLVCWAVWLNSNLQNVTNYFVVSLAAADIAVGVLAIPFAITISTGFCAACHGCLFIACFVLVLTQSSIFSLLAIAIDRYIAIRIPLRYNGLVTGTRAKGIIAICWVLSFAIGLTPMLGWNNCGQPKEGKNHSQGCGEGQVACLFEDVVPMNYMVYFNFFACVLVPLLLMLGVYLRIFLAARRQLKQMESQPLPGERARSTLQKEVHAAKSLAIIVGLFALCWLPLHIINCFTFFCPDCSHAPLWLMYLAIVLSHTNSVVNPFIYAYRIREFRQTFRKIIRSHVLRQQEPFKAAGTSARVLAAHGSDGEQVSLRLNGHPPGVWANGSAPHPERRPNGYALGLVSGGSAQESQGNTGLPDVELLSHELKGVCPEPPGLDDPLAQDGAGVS

CCCCC#Cc1nc(NOC)c2ncn([C@@H]3O[C@H](CO)[C@@H](O)[C@H]3O)c2n1
Ki (Adenosine receptor A2a): 267 nM
Ratio Ki [1]: 35
Ki (Adenosine receptor A3): 2.8 nM
Ratio Ki [2]: 95
Ki (Adenosine receptor A1): 97 nM

CONc1nc(C#CCCCC#N)nc2c1ncn2[C@@H]1O[C@H](CO)[C@@H](O)[C@H]1O
Ki (Adenosine receptor A2a): 1820 nM
Ratio Ki [1]: 69
Ki (Adenosine receptor A3): 4.1 nM
Ratio Ki [2]: 444
Ki (Adenosine receptor A1): 282 nM

CONc1nc(C#Cc2ccc(CC#N)cc2)nc2c1ncn2[C@@H]1O[C@H](CO)[C@@H](O)[C@H]1O
Ki (Adenosine receptor A2a): 3080 nM
Ratio Ki [1]: 207
Ki (Adenosine receptor A3): 3.7 nM
Ratio Ki [2]: 832
Ki (Adenosine receptor A1): 766 nM

CONc1nc(C#Cc2ccccc2)nc2c1ncn2[C@@H]1O[C@@H](CO)[C@@H](O)[C@H]1O
Ki (Adenosine receptor A2a): 4290 nM
Ratio Ki [1]: 318
Activity [3]: 81%
Ki (Adenosine receptor A3): 3.8 nM
Ratio Ki [2]: 1100
Ki (Adenosine receptor A1): 1210 nM

CCNC(=O)[C@H]1O[C@@H](n2cnc3c(NOC)nc(C#Cc4ccc(F)cc4)nc32)[C@H](O)[C@@H]1O
Ki (Adenosine receptor A2a): 6290 nM
Ratio Ki [1]: 587
Ki (Adenosine receptor A3): 3.2 nM
Ratio Ki [2]: 2000
Ki (Adenosine receptor A1): 1880 nM

CNC(=O)[C@H]1O[C@@H](n2cnc3c(NOC)nc(C#Cc4ccc(F)cc4)nc32)[C@H](O)[C@@H]1O
Ki (Adenosine receptor A2a): 18700 nM
Ratio Ki [1]: 1600
Ki (Adenosine receptor A3): 1.9 nM
Ratio Ki [2]: 9800
Ki (Adenosine receptor A1): 3000 nM

CONc1nc(C#CCC(C)O)nc2c1ncn2[C@@H]1O[C@H](CO)[C@@H](O)[C@H]1O (some centres not stated)
Ki (Adenosine receptor A2a): 758 nM
Ratio Ki [1]: 18
Ki (Adenosine receptor A3): 5.4 nM
Ratio Ki [2]: 140
Ki (Adenosine receptor A1): 95 nM

CONc1nc(C#Cc2ccncc2)nc2c1ncn2[C@@H]1O[C@H](CO)[C@@H](O)[C@H]1O
Ki (Adenosine receptor A2a): 6310 nM
Ratio Ki [1]: 198
Ki (Adenosine receptor A3): 6 nM
Ratio Ki [2]: 1100
Ki (Adenosine receptor A1): 1190 nM

CONc1nc(C#Cc2cccnc2)nc2c1ncn2[C@@H]1O[C@H](CO)[C@@H](O)[C@H]1O
Ki (Adenosine receptor A2a): 12500 nM
Ratio Ki [1]: 32
Ki (Adenosine receptor A3): 7.9 nM
Ratio Ki [2]: 1600
Ki (Adenosine receptor A1): 255 nM

CCCCCc1ccc(C#Cc2nc(NOC)c3ncn([C@@H]4O[C@H](CO)[C@@H](O)[C@H]4O)c3n2)cc1
Ki (Adenosine receptor A2a): 6520 nM
Ratio Ki [1]: 19
Ki (Adenosine receptor A3): 39 nM
Ratio Ki [2]: 167
Ki (Adenosine receptor A1): 730 nM

CCNC(=O)[C@H]1O[C@@H](n2cnc3c(NOC)nc(I)nc32)[C@H](O)[C@@H]1O
Ki (Adenosine receptor A2a): 5290 nM
Ratio Ki [1]: 19
Ki (Adenosine receptor A3): 2.8 nM
Ratio Ki [2]: 1900
Ki (Adenosine receptor A1): 53 nM

CONc1nc(C#Cc2ccc(C(C)=O)cc2)nc2c1ncn2[C@@H]1O[C@H](CO)[C@@H](O)[C@H]1O
Ki (Adenosine receptor A2a): 2680 nM
Ratio Ki [1]: 427
Activity [3]: 81%
Ki (Adenosine receptor A3): 3 nM
Ratio Ki [2]: 893
Ki (Adenosine receptor A1): 1280 nM

CNC(=O)[C@H]1O[C@@H](n2cnc3c(NOC)nc(C#Cc4ccccn4)nc32)[C@H](O)[C@@H]1O
Ki (Adenosine receptor A2a): 18000 nM
Ratio Ki [1]: 3600
Activity [3]: 34%
Ki (Adenosine receptor A3): 1.1 nM
Ratio Ki [2]: 16400
Ki (Adenosine receptor A1): 3990 nM

CONc1nc(C#Cc2ccccn2)nc2c1ncn2[C@@H]1O[C@H](CO)[C@@H](O)[C@H]1O
Ki (Adenosine receptor A2a): 2960 nM
Ratio Ki [1]: 190
Activity [3]: 94%
Ki (Adenosine receptor A3): 2.3 nM
Ratio Ki [2]: 1300
Ki (Adenosine receptor A1): 437 nM

CCNC(=O)[C@H]1O[C@@H](n2cnc3c(NOC)nc(C#Cc4ccccn4)nc32)[C@H](O)[C@@H]1O
Ki (Adenosine receptor A2a): 6460 nM
Ratio Ki [1]: 109
Ki (Adenosine receptor A3): 1.6 nM
Ratio Ki [2]: 4000
Ki (Adenosine receptor A1): 175 nM

CONc1nc(C#C[Si](C)(C)C)nc2c1ncn2[C@@H]1O[C@H](CO)[C@@H](O)[C@H]1O
Ki (Adenosine receptor A2a): 5740 nM
Ratio Ki [1]: 1.7
Ki (Adenosine receptor A3): 13 nM
Ratio Ki [2]: 441
Ki (Adenosine receptor A1): 22 nM

CNC(=O)[C@H]1O[C@@H](n2cnc3c(NOC)nc(C#Cc4ccc(C)cc4)nc32)[C@H](O)[C@@H]1O
Ki (Adenosine receptor A2a): 14700 nM
Ratio Ki [1]: 3600
Ki (Adenosine receptor A3): 3.3 nM
Ratio Ki [2]: 4500

CONc1nc(I)nc2c1ncn2[C@@H]1O[C@H](CO)[C@@H](O)[C@H]1O
Ki (Adenosine receptor A2a): 12400 nM
Ratio Ki [1]: 8
Ki (Adenosine receptor A3): 7.4 nM
Ratio Ki [2]: 1700
Ki (Adenosine receptor A1): 58 nM

CCCCCc1ccc(C#Cc2nc(NOC)c3ncn([C@@H]4O[C@H](C(=O)NC)[C@@H](O)[C@H]4O)c3n2)cc1
Ki (Adenosine receptor A2a): 31700 nM
Ratio Ki [1]: 874
Ki (Adenosine receptor A3): 55 nM
Ratio Ki [2]: 576
Ki (Adenosine receptor A1): 48100 nM

CCNC(=O)[C@H]1O[C@@H](n2cnc3c(NOC)nc(C#Cc4ccccc4)nc32)[C@H](O)[C@@H]1O
Activity [3]: 35%
Ki (Adenosine receptor A3): 3.5 nM
Ki (Adenosine receptor A1): 1880 nM

CCNC(=O)[C@H]1O[C@@H](n2cnc3c(N)nc(C#Cc4ccccc4)nc32)[C@H](O)[C@@H]1O
Ratio Ki [1]: 90
Ratio Ki [2]: 100

CNC(=O)[C@H]1O[C@@H](n2cnc3c(NOC)nc(C#Cc4ccc(C(C)=O)cc4)nc32)[C@H](O)[C@@H]1O
Ki (Adenosine receptor A2a): 10400 nM
Ratio Ki [1]: 21500
Activity [3]: 41%
Ki (Adenosine receptor A3): 2.5 nM
Ratio Ki [2]: 4200
Ki (Adenosine receptor A1): 53800 nM

CONc1nc(C#Cc2ccc(OC)cc2)nc2c1ncn2[C@@H]1O[C@H](CO)[C@@H](O)[C@H]1O
Ki (Adenosine receptor A2a): 1780 nM
Ratio Ki [1]: 435
Ki (Adenosine receptor A3): 4.3 nM
Ratio Ki [2]: 414
Ki (Adenosine receptor A1): 1870 nM

CCNC(=O)[C@H]1O[C@@H](n2cnc3c(NOC)nc(C#Cc4ccc(C)cc4)nc32)[C@H](O)[C@@H]1O
Ki (Adenosine receptor A2a): 4600 nM
Ratio Ki [1]: 209
Ki (Adenosine receptor A3): 6.8 nM
Ratio Ki [2]: 676
Ki (Adenosine receptor A1): 1420 nM

CONc1nc(C#Cc2ccc(C)cc2)nc2c1ncn2[C@@H]1O[C@H](CO)[C@@H](O)[C@H]1O
Ki (Adenosine receptor A2a): 35100 nM
Ratio Ki [1]: 234
Ki (Adenosine receptor A3): 5.9 nM
Ratio Ki [2]: 6000
Ki (Adenosine receptor A1): 1380 nM

CONc1nc(C#Cc2cccc(C(F)(F)F)c2)nc2c1ncn2[C@@H]1O[C@H](CO)[C@@H](O)[C@H]1O
Ki (Adenosine receptor A2a): 8270 nM
Ratio Ki [1]: 106
Ki (Adenosine receptor A3): 23 nM
Ratio Ki [2]: 360
Ki (Adenosine receptor A1): 2450 nM

CONc1nc(C#Cc2ccc(C(N)=O)cc2)nc2c1ncn2[C@@H]1O[C@H](CO)[C@@H](O)[C@H]1O
Ki (Adenosine receptor A2a): 3130 nM
Ratio Ki [1]: 173
Ki (Adenosine receptor A3): 5.2 nM
Ratio Ki [2]: 602
Ki (Adenosine receptor A1): 901 nM

C#Cc1nc(NOC)c2ncn([C@@H]3O[C@H](CO)[C@@H](O)[C@H]3O)c2n1
Ki (Adenosine receptor A2a): 3140 nM
Ratio Ki [1]: 1
Ki (Adenosine receptor A3): 23 nM
Ratio Ki [2]: 136
Ki (Adenosine receptor A1): 25 nM

CNC(=O)[C@H]1O[C@@H](n2cnc3c(NOC)nc(C#Cc4ccccc4)nc32)[C@H](O)[C@@H]1O
Ki (Adenosine receptor A2a): 16300 nM
Ratio Ki [1]: 4800
Activity [3]: 38%
Ki (Adenosine receptor A3): 1.9 nM
Ratio Ki [2]: 8600
Ki (Adenosine receptor A1): 9140 nM

CONc1nc(C#Cc2ccc(F)cc2)nc2c1ncn2[C@@H]1O[C@H](CO)[C@@H](O)[C@H]1O
Ki (Adenosine receptor A2a): 3960 nM
Ratio Ki [1]: 634
Ki (Adenosine receptor A3): 4.4 nM
Ratio Ki [2]: 900
Ki (Adenosine receptor A1): 2790 nM

CCCCCc1ccc(C#Cc2nc(NOC)c3ncn([C@@H]4O[C@H](C(=O)NCC)[C@@H](O)[C@H]4O)c3n2)cc1
Ki (Adenosine receptor A2a): 27100 nM
Ratio Ki [1]: 60
Ki (Adenosine receptor A3): 68 nM
Ratio Ki [2]: 399
Ki (Adenosine receptor A1): 4090 nM

CCNC(=O)[C@H]1O[C@@H](n2cnc3c(NOC)nc(C#Cc4ccc(C(C)=O)cc4)nc32)[C@H](O)[C@@H]1O
Ki (Adenosine receptor A2a): 4210 nM
Ratio Ki [1]: 307
Ki (Adenosine receptor A3): 4 nM
Ratio Ki [2]: 1100
Ki (Adenosine receptor A1): 1230 nM

Nc1nc(C#Cc2ccccc2)nc2c1ncn2[C@@H]1O[C@H](CO)[C@@H](O)[C@H]1O
Ratio Ki [1]: 24
Ratio Ki [2]: 23

CNC(=O)[C@H]1O[C@@H](n2cnc3c(NOC)nc(I)nc32)[C@H](O)[C@@H]1O
Ki (Adenosine receptor A2a): 12100 nM
Ratio Ki [1]: 90
Ki (Adenosine receptor A3): 1.7 nM
Ratio Ki [2]: 7100
Ki (Adenosine receptor A1): 153 nM
